In ChEMBL document CHEMBL3785029, “Synthesis and Characterization of Fatty Acid Conjugates of Niacin and Salicylic Acid” (J Med Chem, 2016):
Activity calls are given as the source filed them. The rule behind the calls is not given here.

What was measured:
[1] = Drug uptake in endoplasmic reticulum of human HuH7 cells at 25 uM after 30 mins by LysoTracker/DAPI staining-based confocal microscopy; assay type: ADME, cell-based; conditions: huh-7, 0.5 h
In short: (§1)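 HuH-7 hepatocellular carcinoma cells were plated overnight in DMEM with 10% FBS. They were transduced for 48 h with BacMam CellLight ER-RFP or Late Endosomes-RFP organelle markers. Cells were then exposed for 30 min to fluorescent cis-parinaric acid conjugate in DMEM at 25 µM. They were fixed in 4% paraformaldehyde for 2 min at 37 °C, washed with PBS, mounted with anti-fade DAPI and imaged by confocal microscopy at 63X.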

[2] = Drug uptake in lysosomes of human HuH7 cells at 25 uM after 30 mins by LysoTracker/DAPI staining-based confocal microscopy; assay type: ADME, cell-based, Lysosome; conditions: huh-7, 0.5 h
[3] = system: Plasma; assay: Drug level in Sprague-Dawley rat plasma treated with N-(2-(4Z,7Z,10Z,13Z,16Z,19Z)-docosa-4,7,10,13,16,19-hexaenamidoethyl)-2-hydroxybenzamide at 300 mg/kg, po measured up to 24 hrs post dose; assay type: ADME, organism-based; conditions: in vivo
In short: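 Single oral dose of 300 mg/kg to Sprague Dawley rats. Plasma collected at 0, 0.5, 1, 2, 4, 8 and 24 hr. Analytes were the parent, the salicylate-linker and linker-DHA metabolites, salicylic acid and salicyluric acid; Cmax and AUClast derived.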

[4] = Cmax in portal vein cannulated Sprague-Dawley rat at 30 mg/kg, po measured up to 140 mins; assay type: ADME, organism-based; set-up: dose 30 mg/kg, route oral; conditions: portal vein blood
In short: (§2)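 Sprague Dawley rats surgically fitted with indwelling jugular vein and portal vein cannulas; oral dosing, then serial blood draws from both portal and jugular veins at 10, 20, 40 min and 1, 2, 4, 6 hr post dose; plasma analysed for parent and metabolites by LC/MS/MS.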

[5] = system: Rattus norvegicus; assay: Cmax in jugular vein cannulated Sprague-Dawley rat assessed nicotinuric acid at 30 mg/kg, po measured up to 140 mins; assay type: ADME, organism-based; set-up: dose 30 mg/kg, route oral; conditions: in vivo; in short: as §2
[6] = Cmax in jugular vein cannulated Sprague-Dawley rat at 30 mg/kg, po measured up to 140 mins; assay type: ADME, organism-based; set-up: dose 30 mg/kg, route oral; conditions: jugular vein blood; in short: as §2
[7] = system: Rattus norvegicus; assay: Cmax in portal vein cannulated Sprague-Dawley rat assessed as (S)-N-(pyrrolidin-3-yl)nicotinamide at 30 mg/kg, po measured up to 140 mins; assay type: ADME, organism-based; set-up: dose 30 mg/kg, route oral; conditions: in vivo; in short: as §2
[8] = system: Rattus norvegicus; assay: Cmax in portal vein cannulated Sprague-Dawley rat assessed nicotinuric acid at 30 mg/kg, po measured up to 140 mins; assay type: ADME, organism-based; set-up: dose 30 mg/kg, route oral; conditions: in vivo; in short: as §2
[9] = system: Rattus norvegicus; assay: Cmax in jugular vein cannulated Sprague-Dawley rat assessed as (S)-N-(pyrrolidin-3-yl)nicotinamide at 30 mg/kg, po measured up to 140 mins; assay type: ADME, organism-based; set-up: dose 30 mg/kg, route oral; conditions: in vivo; in short: as §2
[10] = biological target: T1, Sterol regulatory element-binding protein 2 (Homo sapiens) (UniProt Q12772); assay: Induction of SREBP2 maturation in human HepG2 cells at 10 uM after overnight incubation by immunoblot analysis; assay type: cell-based
T1 sequence (whole entry): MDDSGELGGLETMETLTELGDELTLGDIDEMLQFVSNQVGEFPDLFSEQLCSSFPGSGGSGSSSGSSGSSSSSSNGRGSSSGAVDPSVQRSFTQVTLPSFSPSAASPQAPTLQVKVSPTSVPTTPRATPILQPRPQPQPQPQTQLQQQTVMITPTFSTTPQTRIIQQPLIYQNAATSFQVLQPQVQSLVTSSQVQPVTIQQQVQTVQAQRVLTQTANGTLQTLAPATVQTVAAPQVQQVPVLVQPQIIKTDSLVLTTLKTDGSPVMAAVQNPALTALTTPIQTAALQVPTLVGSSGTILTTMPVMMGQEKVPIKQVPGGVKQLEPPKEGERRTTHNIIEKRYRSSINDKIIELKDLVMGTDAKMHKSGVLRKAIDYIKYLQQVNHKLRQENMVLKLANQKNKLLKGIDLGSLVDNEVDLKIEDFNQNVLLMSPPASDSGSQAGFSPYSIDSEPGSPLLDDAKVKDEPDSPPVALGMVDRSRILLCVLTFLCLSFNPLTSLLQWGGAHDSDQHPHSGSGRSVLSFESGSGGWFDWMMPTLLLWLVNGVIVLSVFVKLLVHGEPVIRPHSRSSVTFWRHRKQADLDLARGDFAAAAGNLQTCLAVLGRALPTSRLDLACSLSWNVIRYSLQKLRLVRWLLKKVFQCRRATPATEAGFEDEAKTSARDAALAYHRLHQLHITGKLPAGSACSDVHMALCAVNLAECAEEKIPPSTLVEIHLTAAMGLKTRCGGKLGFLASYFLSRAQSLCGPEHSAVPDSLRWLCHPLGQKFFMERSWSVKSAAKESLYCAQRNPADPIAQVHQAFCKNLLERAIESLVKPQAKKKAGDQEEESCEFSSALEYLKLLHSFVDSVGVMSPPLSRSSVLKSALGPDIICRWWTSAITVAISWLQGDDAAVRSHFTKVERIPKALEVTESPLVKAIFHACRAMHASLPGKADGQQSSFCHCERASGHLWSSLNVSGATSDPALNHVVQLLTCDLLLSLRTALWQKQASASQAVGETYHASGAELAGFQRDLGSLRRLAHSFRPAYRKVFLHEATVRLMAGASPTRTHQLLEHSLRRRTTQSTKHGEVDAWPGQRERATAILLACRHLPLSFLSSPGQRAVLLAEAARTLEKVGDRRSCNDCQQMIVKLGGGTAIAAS
In short: (§3)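 Human HepG2 cells were incubated with test agents, including 10 µM atorvastatin alone or combined with conjugate. The mature form of SREBP-2 protein was then assessed.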

[11] = Drug uptake in lysosomes of CellLight ER-RFP/BacMam 2-treated human HuH7 cells at 25 uM after 30 mins by DAPI staining-based confocal microscopy; assay type: ADME, cell-based, Lysosome; conditions: huh-7, 0.5 h; in short: as §1
[12] = Drug uptake in endoplasmic reticulum of CellLight ER-RFP/BacMam 2-treated human HuH7 cells at 25 uM after 30 mins by DAPI staining-based confocal microscopy; assay type: ADME, cell-based; conditions: huh-7, 0.5 h
In short: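 HuH-7 cells were plated overnight in 10% FBS DMEM and transduced with CellLight ER-RFP BacMam 2.0 for 48 h. They were then exposed to fluorescent conjugate at 25 µM in DMEM for 30 min, fixed in 4% paraformaldehyde for 2 min at 37 °C and washed with PBS. Imaging was by confocal microscopy with a 63X lens.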

[13] = Drug uptake in endoplasmic reticulum of CellLight ER-RFP-treated human HuH7 cells at 25 uM after 30 mins by DAPI staining-based confocal microscopy in presence of endocytosis inhibitor dynasore; assay type: ADME, cell-based; conditions: huh-7, 0.5 h
In short: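 HuH-7 cells were transduced with CellLight ER-RFP BacMam 2.0 for 48 h and pretreated with 80 µM dynasore. They were then exposed to compound for 30 min, fixed in 4% formaldehyde for 2 min at 37 °C and mounted with anti-fade DAPI. Imaging was by confocal microscopy with a 63X lens.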

[14] = organism: Mus musculus; assay: Inhibition of NFkappaB in mouse RAW 264.7 cells at 78.7 uM preincubated for 2 hrs followed by LPS addition for 3 hrs by luciferase reporter gene assay relative to control; assay type: cell-based
[15] = in vivo; conditions: Sprague-Dawley, rat, po, 30 mg/kg
[16] = biological target: T1, Sterol regulatory element-binding protein 2 (Homo sapiens); assay: Inhibition of SREBP2 maturation in human HepG2 cells at 50 uM after overnight incubation by immunoblot analysis; assay type: cell-based; in short: as §3
[17] = AUClast in Sprague-Dawley rat at 30 mg/kg, po administered as single dose measured up to 6 hrs post dose by LC/MS/MS analysis; conditions: in vivo
[18] = biological target: T1, Sterol regulatory element-binding protein 2 (Homo sapiens); conditions: HepG2, 10 uM
[19] = organism: Mus musculus; conditions: 3.2 mM
[20] = biological target: T2, Fatty-acid amide hydrolase 1 (Homo sapiens, UniProt O00519); assay: Drug metabolism in human HepG2 cells assessed as FAAH-mediated compound hydrolysis by measuring level of deuterium-labelled EPA-d5 released at 50 uM by LC/MS-MS analysis; assay type: ADME, cell-based; conditions: hepg2, 50 µM, TDE = time-dependent effect
T2 sequence (O00519 whole entry): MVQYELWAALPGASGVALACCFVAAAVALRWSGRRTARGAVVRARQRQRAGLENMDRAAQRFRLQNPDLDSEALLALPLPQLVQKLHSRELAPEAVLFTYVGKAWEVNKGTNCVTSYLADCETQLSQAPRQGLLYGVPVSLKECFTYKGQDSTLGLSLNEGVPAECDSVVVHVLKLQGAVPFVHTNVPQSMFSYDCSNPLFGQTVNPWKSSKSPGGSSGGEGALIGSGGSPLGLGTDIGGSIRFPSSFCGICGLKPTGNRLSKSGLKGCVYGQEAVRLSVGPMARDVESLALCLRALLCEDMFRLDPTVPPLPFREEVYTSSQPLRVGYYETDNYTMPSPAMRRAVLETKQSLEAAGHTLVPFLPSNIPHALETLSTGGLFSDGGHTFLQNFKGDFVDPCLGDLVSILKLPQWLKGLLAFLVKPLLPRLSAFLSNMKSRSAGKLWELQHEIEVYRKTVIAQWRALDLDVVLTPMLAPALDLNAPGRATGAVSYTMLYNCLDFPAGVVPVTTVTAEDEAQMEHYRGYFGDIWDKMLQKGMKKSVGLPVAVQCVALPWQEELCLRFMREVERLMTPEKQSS

[21] = system: Rattus norvegicus; assay: Cmax in portal vein cannulated Sprague-Dawley rat assessed as N-(2-(methylamino)ethyl)nicotinamide at 30 mg/kg, po measured up to 140 mins; assay type: ADME, organism-based; set-up: dose 30 mg/kg, route oral; conditions: in vivo, BLD = below limit of detection; in short: as §2
[22] = system: Liver; assay: Drug uptake in Sprague-Dawley rat liver at 100 mg/kg, po qd for 3 days measured 4 hrs post last dose; assay type: ADME, organism-based; conditions: in vivo
In short: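 Sprague Dawley rats (n = 6) dosed 100 mg/kg once daily for 3 days; plasma and tissues collected four hours after the last dose and analysed for parent compound and metabolites.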

[23] = system: Rattus norvegicus; assay: Cmax in jugular vein cannulated Sprague-Dawley rat assessed as N-(2-(methylamino)ethyl)nicotinamide at 30 mg/kg, po measured up to 140 mins; assay type: ADME, organism-based; set-up: dose 30 mg/kg, route oral; conditions: in vivo, BLD = below limit of detection; in short: as §2
[24] = biological target: T1, Sterol regulatory element-binding protein 2 (Homo sapiens); assay: Inhibition of SREBP2 in human HepG2 cells assessed as reduction of PCSK9 secretion at 50 uM after 16 hrs by ELISA; assay type: cell-based
In short: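 Human HepG2 cells were treated in culture. Secreted PCSK9 in the culture supernatant was quantified with a human-specific PCSK9 ELISA.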

CC\C=C/C=C/C=C/C=C\CCCCCCCC(=O)O
Drug uptake [1]: Not Active | Drug uptake [2]: Not Active

NCCNC(=O)c1ccccc1O
Drug metabolism [3]: metabolite_detected

CC/C=C\C/C=C\C/C=C\C/C=C\C/C=C\CCCC(=O)N1CCC(NC(=O)c2cccnc2)C1 (single isomer, unassigned)
Cmax [4]: 5320 ng/mL | Cmax [5]: 11 ng/mL | Cmax [6]: 564 ng/mL | Cmax [7]: 73 ng/mL | Cmax [8]: 13 ng/mL | Cmax [9]: 35 ng/mL

CC(C)c1c(C(=O)Nc2ccccc2)c(-c2ccccc2)c(-c2ccc(F)cc2)n1CC[C@@H](O)C[C@@H](O)CC(=O)O
Activity [10]: Active

CC\C=C/C=C/C=C/C=C\CCCCCCCC(=O)NCCNC(=O)c1cccnc1
Drug uptake [11]: Not Active | Drug uptake [12]: Active | Drug uptake [13]: Not Active

CC\C=C/C=C/C=C/C=C\CCCCCCCC(=O)NCCNC(=O)c1ccccc1O
Drug uptake [12]: Active

CC/C=C\C/C=C\C/C=C\C/C=C\C/C=C\C/C=C\CCC(=O)O
inhibition [14]: Active

O=C(O)c1cccnc1 [NIACIN]
Cmax at 6 h [15]: 7470 ng/mL | inhibition [16]: inactive | AUC(0-t) at 6 h [17]: 6980 ng·h/mL | inhibition [18]: inactive

O=C(O)c1ccccc1O [SALICYLIC ACID]
Drug metabolism [3]: metabolite_detected | inhibition [19]: Active

O=C(O)CNC(=O)c1ccccc1O [SALICYLURIC ACID]
Drug metabolism [3]: metabolite_detected

[2H]C([2H])([2H])C([2H])([2H])/C=C\C/C=C\C/C=C\C/C=C\C/C=C\CCCC(=O)NCCNC(=O)c1cccnc1
Drug metabolism [20]: tde

CC/C=C\C/C=C\C/C=C\C/C=C\C/C=C\CCCC(=O)N(C)CCNC(=O)c1cccnc1
Cmax [4]: 5060 ng/mL | Cmax [21]: BLD | Cmax [5]: 28 ng/mL | Cmax [6]: 400 ng/mL | Drug uptake [22]: Active | Cmax [8]: 11 ng/mL | Cmax [23]: BLD

CC/C=C\C/C=C\C/C=C\C/C=C\C/C=C\CCCC(=O)O
inhibition [24]: inactive | inhibition [16]: inactive
